Columns and labels:
Human GPR99 (WT) = Human GPR99 (WT) (Homo sapiens, UniProt Q96P68); test: cAMP inhibition assay; format: cell-based
Summary of the method: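 HeLa cells transiently expressing human GPR99 for 24 h, pretreated 12 h at 37 °C with 250 ng/mL PTX or vehicle. Cells harvested in HBSS with 5 mM HEPES, 0.1% BSA and 0.5 mM IBMX, then stimulated 30 min with varying ligand concentrations plus 2.5 μM forskolin. cAMP read by LANCE Ultra kit. Data are % of maximal response, mean ± SEM, ≥3 independent experiments; EC50 from three-parameter curve fit.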

Human GPR99 (wild-type) = Human GPR99 (wild-type) (Homo sapiens, UniProt Q96P68); test: IP-one accumulation assay, wild-type receptor; format: cell-based; conditions: WT
GPR99/OXGR1 R148A = GPR99/OXGR1 R148A (Homo sapiens, UniProt Q96P68, R148A); test: IP-one accumulation assay, R148A mutant; format: cell-based; conditions: R148A vs WT
GPR99/OXGR1 C141A = GPR99/OXGR1 C141A (Homo sapiens, UniProt Q96P68, C141A); test: IP-one accumulation assay, C141A mutant; format: cell-based; conditions: C141A vs WT
GPR99 = GPR99 (Homo sapiens, UniProt Q96P68); conditions: GPR99 recognition of oxoglutarate; cited from earlier work
GPR99/OXGR1 = GPR99/OXGR1 (Homo sapiens, UniProt Q96P68); conditions: oxoglutarate for GPR99/OXGR1; no reference given; cited from earlier work
GPR99/OXGR1 K32A = GPR99/OXGR1 K32A (Homo sapiens, UniProt Q96P68, K32A); test: IP-one accumulation assay, K32A mutant; format: cell-based; conditions: K32A vs WT; oxoglutarate stimulation
GPR99/OXGR1 Y92A = GPR99/OXGR1 Y92A (Homo sapiens, UniProt Q96P68, Y92A); test: IP-one accumulation assay, Y92A mutant; format: cell-based; conditions: Y92A vs WT; oxoglutarate stimulation
[1] = 250 ng/mL PTX pretreatment 12 h

Compound	effect on cAMP response elicited by LTE4 (Human GPR99 (WT); [1])	effect on LTE4-induced IP1 accumulation (Human GPR99 (wild-type); [1])	effect of alanine substitution on oxoglutarate-induced receptor activation (IP1) (GPR99/OXGR1 R148A)	effect of alanine substitution on oxoglutarate-induced receptor activation (IP1) (GPR99/OXGR1 C141A)	EC50 (GPR99) [µM]	affinity (Kd) (GPR99/OXGR1)	cAMP reduction downstream of Gi coupling (Human GPR99 (WT); HeLa, 2.5 μM forskolin)	IP1 accumulation (PLC pathway downstream of Gq) (Human GPR99 (wild-type); HeLa)	increase in EC50 (IP1 accumulation) (GPR99/OXGR1 K32A)	maximum response (Emax), IP1 accumulation (GPR99/OXGR1 K32A)	increase in EC50 (IP1 accumulation) (GPR99/OXGR1 Y92A)	maximum response (Emax), IP1 accumulation (GPR99/OXGR1 Y92A)
pertussis toxin [PTX]	abrogated	without affecting IP1 accumulation										
O=C(O)CCC(=O)C(=O)O [oxoglutarate, 2-oxoglutarate]			little effect	little effect	~200	hundreds of micromolar	failed to stimulate cAMP reduction	increased IP1 accumulation	more than 100 fold	remained unchanged	more than 100 fold	remained unchanged

Reference: paper PMC12714840 (Nature Communications, 2025)
